ChEMBL document CHEMBL4610117 (J Med Chem, 2020)
Calls of active or inactive are those of the source. The rule behind the calls is not given here.

Assays:
[1] = target: T1, Serine/threonine-protein kinase ATR (Homo sapiens, UniProt Q13535); experiment: Inhibition of 5'-TAMRA-labeled tracer 3',6'-bis(dimethylamino)-N-(4-{[2(1H-indol-4-yl)-6-(morpholin-4-yl)-pyrimidin-4-yl]amino}butyl)-3-oxo-3H-spiro[2-benzofuran-1,9'-xanthene]-5-carboxamide binding to recombinant human full-length N-terminal Flag-tagged ATR expressed in HEK293-6E cells co-expressing human full-length STREP-tagged ATRIP preincubated for 10 mins followed by tracer addition and measured after 30 mins by TR-FRET assay; type: cell-based
[2] = target: T1, Serine/threonine-protein kinase ATR; experiment: Inhibition of ATR in human HT-29 cells assessed as reduction in histone H2AX phosphorylation measured after 30 mins by immunofluorescence cytometric assay; type: cell-based
Method in brief: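 HT-29 cells were seeded at 12000/point in DMEM/Ham's F12 with 2 mM L-glutamine and 10% FCS and grown 24 h at 37 °C. Compound (1 nM–10 μM final) was added with hydroxyurea (2.5 mM final) for 30 min at 37 °C.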

[3] = Selectivity ratio of IC50 for inhibition of PI3K/AKT/mTOR signaling pathway in human MCF7 cells to IC50 for inhibition of ATR in human HT-29 cells
[4] = tested on: HT-29; experiment: Antiproliferative activity against human HT-29 cells assessed as reduction in cell viability measured after 4 days by crystal violet staining based assay; type: functional; details: HT-29, 96 h
Method in brief: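 Cells plated at 2000 (HT-29) or 3000 (LoVo) per point in DMEM/Ham's F12 with 2 mM L-glutamine and 10% FCS. After 24 h adherence, compounds were added at 0.001–10 μM (0.1% DMSO final) and incubated continuously for 4 d at 37 °C. Cells were glutaraldehyde-fixed, stained with crystal violet and read at 595 nm.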

[5] = tested on: HT-29; experiment: Antitumor activity against human HT-29 cells xenografted in po dosed mouse administered twice daily; type: functional, organism-based
[6] = tested on: LoVo; experiment: Antiproliferative activity against human LoVo cells assessed as reduction in cell viability measured after 4 days by crystal violet staining based assay; type: functional; details: 96 h
[7] = Oral bioavailability in Wistar rat at 0.6 to 1 mg/kg by LC-MS/MS analysis; type: ADME, organism-based; details: in vivo
[8] = Efflux ratio of apparent permeability across basolateral to apical side over apical to basolateral side in human Caco2 cells at 2 uM; details: Caco-2
[9] = Clearance in Wistar rat at 0.3 to 0.5 mg/kg, iv administered as bolus dose by LC-MS/MS analysis; type: ADME, organism-based; details: in vivo
[10] = Clearance in Han-Wistar rat hepatocytes at 1 uM measured after 2 to 90 mins by LC-MS/MS analysis; type: ADME, cell-based, Hepatocyte
[11] = target: Voltage-gated inwardly rectifying potassium channel KCNH2 (Homo sapiens, UniProt Q12809); experiment: Inhibition of recombinant human ERG stably expressed in HEK293 cells at -80 mV by whole cell voltage clamp method
[12] = Clearance in rat liver microsomes at 1 uM measured after 2 to 60 mins in presence of NADP by LC-MS/MS analysis; type: ADME, Microsome
[13] = Volume of distribution at steady state in Wistar rat at 0.3 to 0.5 mg/kg, iv administered as bolus dose by LC-MS/MS analysis; type: ADME, organism-based; details: in vivo, read-out: Vdss
[14] = Apparent permeability across apical to basolateral side in human Caco2 cells at 2 uM measured after 2 hrs by LC-MS/MS analysis; details: Caco-2
[15] = Lipophilicity, log D of the compound in pH 7.5 MeCN/H2O solution by reversed-phase HPLC analysis
[16] = physchem; details: pH 6.5
[17] = Apparent half life in Wistar rat at 0.3 to 0.5 mg/kg, iv administered as bolus dose by LC-MS/MS analysis; type: ADME, organism-based; details: in vivo, read-out: t1/2(app) (converted)

T1 sequence (Q13535 whole entry): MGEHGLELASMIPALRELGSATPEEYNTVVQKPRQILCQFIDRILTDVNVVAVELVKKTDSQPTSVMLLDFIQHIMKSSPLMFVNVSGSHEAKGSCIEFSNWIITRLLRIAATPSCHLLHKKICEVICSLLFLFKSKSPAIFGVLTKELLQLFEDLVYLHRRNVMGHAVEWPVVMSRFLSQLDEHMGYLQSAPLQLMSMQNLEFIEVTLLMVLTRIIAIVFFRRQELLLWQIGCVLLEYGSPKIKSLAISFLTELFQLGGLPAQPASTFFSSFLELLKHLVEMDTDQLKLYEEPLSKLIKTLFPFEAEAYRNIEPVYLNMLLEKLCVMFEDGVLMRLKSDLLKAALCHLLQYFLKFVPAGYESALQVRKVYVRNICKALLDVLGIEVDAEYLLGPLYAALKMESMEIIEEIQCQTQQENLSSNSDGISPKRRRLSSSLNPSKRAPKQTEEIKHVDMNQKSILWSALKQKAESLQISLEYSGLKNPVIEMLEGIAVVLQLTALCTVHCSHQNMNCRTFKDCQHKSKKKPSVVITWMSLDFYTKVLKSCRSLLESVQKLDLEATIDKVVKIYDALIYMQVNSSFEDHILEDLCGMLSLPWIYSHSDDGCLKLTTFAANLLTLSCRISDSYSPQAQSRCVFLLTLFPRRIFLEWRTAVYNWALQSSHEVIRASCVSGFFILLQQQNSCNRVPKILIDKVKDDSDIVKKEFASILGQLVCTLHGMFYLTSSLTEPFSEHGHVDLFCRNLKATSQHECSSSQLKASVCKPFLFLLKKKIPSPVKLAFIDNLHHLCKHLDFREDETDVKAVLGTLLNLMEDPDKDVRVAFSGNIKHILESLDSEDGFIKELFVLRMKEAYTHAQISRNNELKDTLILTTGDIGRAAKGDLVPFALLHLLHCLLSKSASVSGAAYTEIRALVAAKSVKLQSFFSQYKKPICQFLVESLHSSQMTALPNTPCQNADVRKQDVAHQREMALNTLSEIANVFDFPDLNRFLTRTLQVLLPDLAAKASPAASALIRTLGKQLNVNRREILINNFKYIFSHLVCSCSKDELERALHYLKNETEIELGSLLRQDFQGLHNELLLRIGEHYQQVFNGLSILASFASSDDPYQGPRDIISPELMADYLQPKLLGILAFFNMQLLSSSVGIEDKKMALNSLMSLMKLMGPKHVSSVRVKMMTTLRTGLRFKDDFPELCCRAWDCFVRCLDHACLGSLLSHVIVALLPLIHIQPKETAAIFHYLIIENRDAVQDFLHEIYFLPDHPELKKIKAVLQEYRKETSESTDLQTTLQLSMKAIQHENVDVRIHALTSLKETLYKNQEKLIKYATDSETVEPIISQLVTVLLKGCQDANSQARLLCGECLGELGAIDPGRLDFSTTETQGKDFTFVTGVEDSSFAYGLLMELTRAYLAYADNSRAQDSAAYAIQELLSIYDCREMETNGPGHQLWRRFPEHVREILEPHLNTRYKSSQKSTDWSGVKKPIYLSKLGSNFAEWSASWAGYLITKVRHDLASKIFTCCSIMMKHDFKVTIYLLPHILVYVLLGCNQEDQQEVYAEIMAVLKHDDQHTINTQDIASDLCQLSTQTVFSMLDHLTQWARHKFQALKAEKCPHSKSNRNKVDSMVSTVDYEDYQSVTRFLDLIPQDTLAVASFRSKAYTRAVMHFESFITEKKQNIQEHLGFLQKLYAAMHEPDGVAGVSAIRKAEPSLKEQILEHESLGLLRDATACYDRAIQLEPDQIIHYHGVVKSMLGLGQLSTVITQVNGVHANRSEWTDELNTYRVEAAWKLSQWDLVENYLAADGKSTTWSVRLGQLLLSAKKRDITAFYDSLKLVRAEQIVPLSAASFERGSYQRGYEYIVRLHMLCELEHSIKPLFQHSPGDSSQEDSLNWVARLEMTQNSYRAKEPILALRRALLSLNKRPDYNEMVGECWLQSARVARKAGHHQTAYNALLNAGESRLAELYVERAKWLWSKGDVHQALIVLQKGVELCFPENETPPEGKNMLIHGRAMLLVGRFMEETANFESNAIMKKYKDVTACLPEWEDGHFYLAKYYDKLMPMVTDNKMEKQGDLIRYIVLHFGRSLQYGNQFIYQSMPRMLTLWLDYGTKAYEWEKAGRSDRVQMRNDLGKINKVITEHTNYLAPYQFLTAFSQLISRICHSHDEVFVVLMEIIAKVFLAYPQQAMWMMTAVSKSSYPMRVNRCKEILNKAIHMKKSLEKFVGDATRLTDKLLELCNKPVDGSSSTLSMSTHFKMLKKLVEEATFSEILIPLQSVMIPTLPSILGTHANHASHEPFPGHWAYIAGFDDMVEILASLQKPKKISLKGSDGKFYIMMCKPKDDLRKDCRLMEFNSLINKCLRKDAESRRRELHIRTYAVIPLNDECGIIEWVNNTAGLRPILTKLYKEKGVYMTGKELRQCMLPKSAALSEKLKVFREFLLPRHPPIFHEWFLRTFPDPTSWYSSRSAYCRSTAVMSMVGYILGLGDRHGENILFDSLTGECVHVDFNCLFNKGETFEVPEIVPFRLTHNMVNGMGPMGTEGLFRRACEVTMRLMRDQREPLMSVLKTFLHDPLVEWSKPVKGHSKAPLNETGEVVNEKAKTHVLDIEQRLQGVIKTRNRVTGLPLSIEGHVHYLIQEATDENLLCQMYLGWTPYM
Sequence of Voltage-gated inwardly rectifying potassium channel KCNH2 (Q12809 whole entry): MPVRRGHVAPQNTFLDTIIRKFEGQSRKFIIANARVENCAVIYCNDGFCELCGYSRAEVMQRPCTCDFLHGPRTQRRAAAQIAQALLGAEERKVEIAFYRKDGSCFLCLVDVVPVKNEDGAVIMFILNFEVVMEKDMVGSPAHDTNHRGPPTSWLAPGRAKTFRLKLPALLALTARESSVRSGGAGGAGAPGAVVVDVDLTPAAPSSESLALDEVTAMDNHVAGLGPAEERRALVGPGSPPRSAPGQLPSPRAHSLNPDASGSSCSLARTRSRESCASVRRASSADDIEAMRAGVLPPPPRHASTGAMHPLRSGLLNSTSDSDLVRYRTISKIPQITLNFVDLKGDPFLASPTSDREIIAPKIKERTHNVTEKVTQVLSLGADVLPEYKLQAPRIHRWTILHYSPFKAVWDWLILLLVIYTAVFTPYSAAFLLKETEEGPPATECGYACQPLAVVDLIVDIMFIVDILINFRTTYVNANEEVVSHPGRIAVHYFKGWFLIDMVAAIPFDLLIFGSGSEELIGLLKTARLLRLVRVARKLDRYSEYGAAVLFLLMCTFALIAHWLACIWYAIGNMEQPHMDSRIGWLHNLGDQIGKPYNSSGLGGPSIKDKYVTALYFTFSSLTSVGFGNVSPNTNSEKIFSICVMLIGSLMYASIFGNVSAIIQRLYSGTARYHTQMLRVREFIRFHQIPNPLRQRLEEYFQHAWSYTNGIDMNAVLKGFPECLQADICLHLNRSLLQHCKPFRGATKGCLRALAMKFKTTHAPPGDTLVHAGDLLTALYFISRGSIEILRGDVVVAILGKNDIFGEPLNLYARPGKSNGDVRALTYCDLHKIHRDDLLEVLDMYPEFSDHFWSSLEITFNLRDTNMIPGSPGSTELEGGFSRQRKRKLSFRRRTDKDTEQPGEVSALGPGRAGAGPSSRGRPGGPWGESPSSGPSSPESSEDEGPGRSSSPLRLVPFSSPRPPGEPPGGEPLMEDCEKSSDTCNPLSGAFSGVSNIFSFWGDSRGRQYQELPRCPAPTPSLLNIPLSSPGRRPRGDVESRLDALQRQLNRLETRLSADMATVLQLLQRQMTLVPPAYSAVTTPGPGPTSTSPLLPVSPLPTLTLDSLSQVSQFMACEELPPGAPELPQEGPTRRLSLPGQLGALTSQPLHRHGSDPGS

Compound	IC50 [1] [nM]	IC50 [2] [nM]	IC50 [4] [nM]	also measured
C[C@@H]1COCCN1c1cc(N2CCN(S(C)(=O)=O)CC2)c2ccnc(-c3ccn[nH]3)c2n1	5	59	233	Ratio IC50 [3]: 44
CC(C)Oc1cc(N2CCOCC2)nc2c(-c3cccc(=O)[nH]3)nccc12	> 20000			
COc1cccc(-c2nccc3c(OC(C)C)cc(N4CCOCC4)nc23)n1	13200			
CC(C)Oc1cc(N2CCOCC2)nc2c(-c3ccn[nH]3)nccc12		424		Ratio IC50 [3]: 5
CC(C)Oc1cc(N2CCOCC2)nc2c(C3CCNC3)nccc12 (stereo not given)	> 20000			
CNC(=O)c1nccc2c(OC(C)C)cc(N3CCOCC3)nc12	> 20000			
CC(C)Oc1cc(N2C[C@@H]3C[C@H]2CO3)nc2c(-c3ccn[nH]3)nccc12	922			
CC(C)Oc1cc(N2C[C@H]3COC[C@H]3C2)nc2c(-c3ccn[nH]3)nccc12	9440			
CC(C)Oc1cc(N2CCOCC2C(F)(F)F)nc2c(-c3ccn[nH]3)nccc12 (stereo not given)	8610			
CC(C)Oc1cc(N2CC(F)(F)OC(F)(F)C2)nc2c(-c3ccn[nH]3)nccc12	> 20000			
Cc1nccn1-c1cc(N2CCOC[C@H]2C)nc2c(-c3ccn[nH]3)nccc12	25	76	192	Ratio IC50 [3]: 263
C[C@@H]1COCCN1c1cc(C#Cc2cccnc2)c2ccnc(-c3ccn[nH]3)c2n1	22	227	405	Ratio IC50 [3]: 8
CC(C)Oc1cc(N2CCOCC2)nc2c(-c3ccnn3C)nccc12	12500			
CC(C)Oc1cc(N2CCOCC2)nc2c(-c3cn[nH]c3)nccc12	3690			
CC(C)Oc1cc(N2CCOCC2)nc2c(-c3nnn[nH]3)nccc12	> 20000			
C[C@@H]1COCCN1c1cc(C2(S(C)(=O)=O)CC2)c2ccnc(-c3ccn[nH]3)c2n1	15	86	268	Ratio IC50 [3]: 71
CC(C)Oc1cc(N2CCO[C@H](C)C2)nc2c(-c3ccn[nH]3)nccc12	1500			
CC(C)Oc1cc(N2CCOC3CC32)nc2c(-c3ccn[nH]3)nccc12 (stereo not given)	1510			
CC(C)Oc1cc(N2CCO[C@@H](C)C2)nc2c(-c3ccn[nH]3)nccc12	1970			
CCP(=O)(CC)c1cc(N2CCOC[C@H]2C)nc2c(-c3ccn[nH]3)nccc12		289	498	Ratio IC50 [3]: 61
Cc1cc(-c2nccc3c(OC(C)C)cc(N4CCOCC4)nc23)n[nH]1	12700			
CC(C)Oc1cc(N2CCOC[C@H]2C)nc2c(-c3ccn[nH]3)nccc12		154	929	Ratio IC50 [3]: 25
CC(C)Oc1cc(N2CCOCC2)nc2cnccc12	> 20000			

Compound	IC50 [1] [nM]	IC50 [2] [nM]	IC50 [4] [nM]	also measured
C[C@@H]1COCCN1c1cc(-c2cnc3n2CCC3)c2ccnc(-c3ccn[nH]3)c2n1		82	125	Ratio IC50 [3]: 59
C[C@@H]1COCCN1c1cc(C(C)(O)C(C)(C)C)c2ccnc(-c3ccn[nH]3)c2n1 (stereo not given in full)			93	
CS(=O)(=O)c1ccc(-c2cc(N3CCOCC3)nc3c(-c4ccn[nH]4)nccc23)cc1			704	Activity [5]: Active; Ratio IC50 [3]: 13; IC50 [6]: 315 nM
CC(C)Oc1cc(N2CCOCC2)nc2c(-c3ccc[nH]c3=O)nccc12	> 20000			
COC1(C)CN(c2cc(OC(C)C)c3ccnc(-c4ccn[nH]4)c3n2)C1	> 20000			
CC(C)Oc1cc(N2CCOCC2)nc2c(C(N)=O)nccc12	3300			
CC(C)Oc1cc(N2CCOCC2)nc2c(-c3ccn[nH]3)cccc12	5050			
CC(C)Oc1cc(N2CCOCC2)nc2c(-c3cccnc3)nccc12	18100			
CCC1COCCN1c1cc(OC(C)C)c2ccnc(-c3ccn[nH]3)c2n1 (stereo not given)	1860			
CC(C)Oc1cc(N2CCOCC2)nc2c(-c3ccc[nH]3)nccc12		> 3000		
Cc1nc(S(C)(=N)=O)ccc1-c1cc(N2CCOC[C@H]2C)nc2c(-c3ccn[nH]3)nccc12 (stereo not given in full)	10	266	323	Ratio IC50 [3]: 16
CC(C)Oc1cc(N2CCOCC2)nc2c(-c3cnc[nH]3)nccc12	3400			
C[C@@H]1COCCN1c1cc(C2CCOCC2)c2ccnc(-c3ccn[nH]3)c2n1			292	
C[C@@H]1COCCN1c1cc(-c2cccnc2F)c2ccnc(-c3ccn[nH]3)c2n1	8	44	175	Ratio IC50 [3]: 50
CC(C)Oc1cc(N2CCOCC2(C)C)nc2c(-c3ccn[nH]3)nccc12	> 20000			
CCS(=O)(CC)=Nc1cc(N2CCOC[C@H]2C)nc2c(-c3ccn[nH]3)nccc12	22	30	168	Ratio IC50 [3]: 217
CC(C)Oc1cc(N2C3CCC2COC3)nc2c(-c3ccn[nH]3)nccc12	310			
CC(C)Oc1cc(N2CCOCC2)nc2c(-c3cccc(C(N)=O)c3)nccc12	17200			
Cc1cn[nH]c1-c1nccc2c(OC(C)C)cc(N3CCOCC3)nc12	5640			
CC(C)Oc1cc(N2CCOCC2)nc2c(-c3cc4ccccc4[nH]3)nccc12	> 20000			
C[C@@H]1COCCN1c1cc(N(C)c2ccc(F)cc2)c2ccnc(-c3ccn[nH]3)c2n1	9	70	381	Ratio IC50 [3]: 42
CS(=O)(=O)c1ccc(-c2cc(N3CCOCC3)nc3c(-c4cc[nH]n4)nccc23)cc1		380		bioavailability [7]: 14%; efflux ratio at 2 µM [8]: 2.1; clearance [9]: 25 mL/min/kg; CLH [10]: 10.7 mL/min/kg; IC50 [11]: 5800 nM; CLH [12]: 11.5 mL/min/kg; Vd [13]: 2 L/kg; Papp A→B at 2 h, 2 µM [14]: 10.2 ×10⁻⁶ cm/s; chromatographic logD [15]: 2.1; solubility at 24 h [16]: < 1 µg/mL; half-life [17]: 55.8 min
